# Reference: ChEMBL document CHEMBL1139583, “Design, synthesis and evaluation of racemic 1-(4-hydroxyphenyl)-2-[3-(substituted phenoxy)-2-hydroxy-1-propyl]amino-1-propanol hydrochlorides as novel uterine relaxants” (Bioorg Med Chem Lett, 2005)
# Assays:
# Type in all cases: functional
# [1] = species: Rattus norvegicus; experiment: Inhibition of oxytocin induced contraction required for uterine relaxant activity in isolated rat uterus preparation
# [2] = species: Rattus norvegicus; experiment: cAmp released in rat at 10 mg
# Outline: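 Oral dosing of virgin female Sprague–Dawley rats in oestrus. Rats killed 3 h later. Uterine strips weighed and homogenized in Tris–EDTA, then centrifuged at 12,000g. Supernatant TCA removed by ether extraction and pH set to 7.5. cAMP measured by [³H]cAMP competitive binding assay against 0–16 pmol standards, 2 h at 2–8 °C, charcoal separation, scintillation counting.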
# [3] = species: Rattus norvegicus; experiment: Delayed onset of labour in rat by comparing with control at 10 mg
# Outline: (§1)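 Pregnant Sprague–Dawley rats, six per dose group, dosed orally at 10 and 15 mg/kg/day from gestation day 13 to 21. Reference agent given at 10 mg/kg/day p.o. Onset of labour compared with control.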
# [4] = species: Rattus norvegicus; experiment: Delayed onset of labour in rat by comparing with control at 15 mg; outline: as §1
IC50 [1],Compound,Activity [2],Activity [3],Activity [4]
6.58 µmol,CC(=O)Nc1ccc(OCC(O)CNC(C)C(O)c2ccc(O)cc2)c(C(C)=O)c1.Cl (centres undefined),3.53 pmol,23.7 h,30.1 h
9.15 µmol,CC(COc1ccccc1)NC(C)C(O)c1ccc(O)cc1.Cl (centres undefined) [ISOXSUPRINE HYDROCHLORIDE],5.03 pmol,31.6 h,

# Continued, compound first:
Compound,IC50 [1],Activity [2],Activity [3],Activity [4]
COCCc1ccc(OCC(O)CNC(C)C(O)c2ccc(O)cc2)cc1.Cl (centres undefined),6.02 µmol,3.66 pmol,27.1 h,33.7 h
CC(NCC(O)COc1ccc(CC(N)=O)cc1)C(O)c1ccc(O)cc1.Cl (centres undefined),6.32 µmol,3.56 pmol,24 h,31.7 h
CC(=O)Nc1ccc(OCC(O)CNC(C)C(O)c2ccc(O)cc2)cc1.Cl (centres undefined),6.07 µmol,3.48 pmol,25 h,31.8 h
